Experimental data published in ChEMBL document CHEMBL4385671, “Discovery of small molecule inhibitors of human uridine-cytidine kinase 2 by high-throughput screening” (Bioorg Med Chem Lett, 2019).
Calls of active or inactive are those of the source.

Columns and labels:
[1] = target: T1, Uridine-cytidine kinase 2 (Homo sapiens, UniProt Q9BZX2); experiment: Non-competitive inhibition of C-terminally His6-tagged human UCK2 expressed in Escherichia coli BL21(DE3) cells using uridine, phosphoenolpyruvate, NADH and varying ATP level by spectrophotometry based pyruvate kinase and lactate dehydrogenase coupled enzyme assay
T1 sequence (Q9BZX2 whole entry): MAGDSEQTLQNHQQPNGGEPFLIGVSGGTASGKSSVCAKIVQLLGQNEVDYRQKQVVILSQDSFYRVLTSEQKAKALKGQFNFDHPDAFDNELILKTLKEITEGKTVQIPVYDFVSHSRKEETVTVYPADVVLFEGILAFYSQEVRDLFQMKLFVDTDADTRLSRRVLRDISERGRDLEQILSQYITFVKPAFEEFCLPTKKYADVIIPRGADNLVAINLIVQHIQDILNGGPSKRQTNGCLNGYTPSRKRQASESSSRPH
In short: (§1)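 Continuous coupled assay of purified C-terminally His6-tagged UCK2. Substrate titration was done with either uridine or ATP varied, at inhibitor 0, 0.5, 1.5 or 4.5 µM. Ki was derived from kinetic analysis of these titrations.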

[2] = target: T1, Uridine-cytidine kinase 2; experiment: Non-competitive inhibition of C-terminally His6-tagged human UCK2 expressed in Escherichia coli BL21(DE3) cells using phosphoenolpyruvate, NADH and varying uridine level by spectrophotometry based pyruvate kinase and lactate dehydrogenase coupled enzyme assay; in short: as §1
[3] = target: T1, Uridine-cytidine kinase 2; experiment: Inhibition of C-terminally His6-tagged human UCK2 expressed in Escherichia coli BL21(DE3) cells incubated for 15 mins before ATP addition and measured after 60 mins by ADP-Glo kinase assay
In short: (§2)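 His6-tagged UCK2 (C-terminal tag), purified by Ni-NTA then ion exchange; UCK2 phosphorylates uridine with ATP and ADP-Glo measures the ADP formed, after depleting leftover ATP, as luciferase luminescence. Run in 1536-well format with 0.5 mg/mL BSA, DMSO up to 3%. Primary screen at 33 μM with hit cut-off of 3 SD of the negative control. Confirmation used 8 half-log concentrations, 0.05–167 µM.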

[4] = target: T2, Uridine-cytidine kinase 2 (Homo sapiens) (UniProt Q9BZX2); experiment: Inhibition of UCK2 in human K562 cells assessed as inhibition of uridine salvage at 50 uM incubated for 24 hrs by 5-ethynyl-uridine incorporation assay; assay type: cell-based
T2 sequence (whole entry): T1 sequence (Q9BZX2 whole entry)
In short: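 K562 cells were given compound at 50 µM with 50 µM 5-ethynyl-uridine (5-EU). 5-EU incorporated into cellular RNA was quantified by click chemistry with a fluorescent probe. Dipyridamole at 20 µM served as control.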

[5] = target: T1, Uridine-cytidine kinase 2; experiment: Inhibition of C-terminally His6-tagged human UCK2 expressed in Escherichia coli BL21(DE3) cells incubated for 15 mins before ATP addition and measured after 60 mins by ADP-Glo kinase assay based HTS assay; in short: as §2
[6] = target: T3, UMP-CMP kinase (Homo sapiens) (UniProt P30085); experiment: Inhibition of CMPK1 (unknown origin) by ADP-Glo kinase assay
T3 sequence (whole entry): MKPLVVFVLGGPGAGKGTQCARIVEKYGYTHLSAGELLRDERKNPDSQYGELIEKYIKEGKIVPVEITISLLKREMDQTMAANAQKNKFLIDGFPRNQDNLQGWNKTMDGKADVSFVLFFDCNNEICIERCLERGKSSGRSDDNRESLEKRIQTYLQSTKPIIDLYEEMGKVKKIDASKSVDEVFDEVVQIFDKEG

[7] = target: Dihydroorotate dehydrogenase (quinone), mitochondrial (Homo sapiens) (UniProt Q02127); experiment: Inhibition of DHODH in human K562 cells assessed as increase in uridine salvage at 200 nM incubated for 24 hrs by 5-ethynyl-uridine incorporation assay; assay type: cell-based
Dihydroorotate dehydrogenase (quinone), mitochondrial (Homo sapiens), sequence (Q02127 whole entry): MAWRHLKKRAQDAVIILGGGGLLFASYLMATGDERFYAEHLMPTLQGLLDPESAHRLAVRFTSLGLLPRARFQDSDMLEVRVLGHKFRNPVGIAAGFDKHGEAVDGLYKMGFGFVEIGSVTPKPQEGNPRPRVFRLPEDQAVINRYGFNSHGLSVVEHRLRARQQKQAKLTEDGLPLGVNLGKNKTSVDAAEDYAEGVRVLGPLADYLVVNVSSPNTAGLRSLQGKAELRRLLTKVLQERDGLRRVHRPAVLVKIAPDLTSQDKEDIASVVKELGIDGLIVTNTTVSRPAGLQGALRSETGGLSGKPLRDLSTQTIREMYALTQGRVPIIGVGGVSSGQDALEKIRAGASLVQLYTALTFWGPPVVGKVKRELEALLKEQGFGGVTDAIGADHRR

Row | IC50 ([3]; read-out: IC50) | inhibition [4] | IC50 [5] | Compound | further results
1 | 16.4 to 16.6 µM | 31.3% | 9.2 µM | O=C(CSc1nc2n(-c3ccc(F)cc3)[nH]cc-2c(=O)n1)Nc1ccc(Br)cc1 | Ki [1]: 12 µM; Ki [2]: 13 µM
2 |  | 26.3% |  | Cc1ccccc1NC(=O)CSCn1[nH]nc2c(=O)nc(Cc3ccc(F)cc3)nc1-2 | 
3 |  |  |  | COc1cccc(NC(=O)CSCn2[nH]nc3c(=O)nc(Cc4ccc(F)cc4)nc2-3)c1 | IC50 [3]: Not Active
4 |  |  | 166 µM | O=C(CSc1nc(-c2ccc(F)cc2)nc2c1Cc1ccccc1O2)Nc1cccc(C(=O)O)c1 | 
5 | 3.8 µM | 51.7% | 52 µM | Cc1ccc(-c2nc3c(c(SCC(=O)Nc4cccc(C(=O)O)c4)n2)Cc2cccc(C)c2O3)cc1 | Ki [1]: 1 µM; Ki [2]: 3.5 µM
6 |  |  | 80 µM | COc1ccccc1NC(=O)CSc1nc(-c2ccc(C(C)(C)C)cc2)c(C#N)c(=O)[nH]1 | 
7 | 26.8 µM | inactive |  | Cc1ccc(-c2nc3c(c(SCC(=O)Nc4ccccc4)n2)Cc2cccc(C)c2O3)cc1 | 
8 |  |  | 166 µM | O=C(CSc1nc(-c2ccc(O)cc2)nc2c1Cc1ccccc1O2)Nc1cccc(C(=O)O)c1 | 
9 | 48 µM | 41.5% | 18.9 µM | Cc1cc(C)cc(NC(=O)CSCn2[nH]nc3c(=O)nc(Cc4ccc(F)cc4)nc2-3)c1 | Ki [1]: 31 µM; Ki [2]: 50 µM; inhibition [6]: inactive
10 | 11.8 µM | 14.9% |  | COc1cccc2c1Oc1nc(-c3ccc(C)cc3)nc(SCC(=O)Nc3cccc(C(=O)O)c3)c1C2 | 
11 |  |  |  | O=C(CSCn1[nH]nc2c(=O)nc(Cc3ccc(F)cc3)nc1-2)Nc1ccc(F)cc1 | IC50 [3]: Not Active
12 |  |  |  | O=C(N[C@@H]1CCCc2c1[nH]c1ccc(Cl)cc21)c1ccccn1 | inhibition [7]: Active
13 |  |  | 138 µM | CC(C)(C)c1ccc(-c2nc(SCC(=O)Nc3ccc(Cl)cc3)[nH]c(=O)c2C#N)cc1 | 
14 | 4.7 µM | 49.6% |  | Cc1cccc2c1Oc1nc(-c3ccccc3)nc(SCC(=O)Nc3cccc(C(=O)O)c3)c1C2 | 
